Results taken from ChEMBL document CHEMBL3616466, “Pyrazolo[3,4-h]quinolines promising photosensitizing agents in the treatment of cancer” (Eur J Med Chem, 2015).

How the values were obtained:
Type in all cases: functional
[1] = test system: LoVo; assay: Cytotoxicity against human LoVo cells assessed as growth inhibition after 72 hrs by MTT assay
Method in brief: (§1)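 Cells (5 × 10³ per well) pre-incubated 24 h at 37 °C, 5% CO₂, then exposed in the dark to serial concentrations diluted from DMSO stock into complete medium for 72 h at 37 °C. Viability read by MTT; GI50 derived. LoVo in Ham's F-12, MCF-7 and A-549 in DMEM, all with 10% FBS and penicillin/streptomycin.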

[2] = test system: A549; assay: Cytotoxicity against human A549 cells assessed as growth inhibition after 72 hrs by MTT assay; settings: A549, 72 h; method in brief: as §1
[3] = test system: Jurkat; assay: Cytotoxicity against human Jurkat cells assessed as growth inhibition after 72 hrs by MTT assay
[4] = test system: MCF7; assay: Photocytotoxicity against human MCF7 cells assessed as growth inhibition at 2.5 J/cm'2 irradiation for 30 mins followed by drug treated for 72 hrs by MTT assay; settings: MCF7, light or radiation study
Method in brief: (§2)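 Cells seeded at 5 × 10³ per well and pre-incubated 24 h. Drug dilutions in HBSS (pH 7.2, from DMSO stock) added for 30 min at 37 °C, then UV-A irradiation at the stated dose. Drug solution then replaced with culture medium and plates incubated 72 h. Viability by MTT; GI50 from concentration series.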

[5] = test system: Jurkat; assay: Photocytotoxicity against human Jurkat cells assessed as growth inhibition at 1.25 J/cm'2 irradiation for 30 mins followed by drug treated for 72 hrs by MTT assay; settings: light or radiation study; method in brief: as §2
[6] = test system: LoVo; assay: Photocytotoxicity against human LoVo cells assessed as growth inhibition at 3.75 J/cm'2 irradiation for 30 mins followed by drug treated for 72 hrs by MTT assay; settings: light or radiation study; method in brief: as §2
[7] = test system: MCF7; assay: Cytotoxicity against human MCF7 cells assessed as growth inhibition after 72 hrs by MTT assay; settings: MCF7, 72 h; method in brief: as §1
[8] = test system: A549; assay: Photocytotoxicity against human A549 cells assessed as growth inhibition at 3.75 J/cm'2 irradiation for 30 mins followed by drug treated for 72 hrs by MTT assay; settings: A549, light or radiation study; method in brief: as §2
[9] = test system: HL-60; assay: Photocytotoxicity against human HL60 cells assessed as growth inhibition at 1.25 J/cm'2 irradiation for 30 mins followed by drug treated for 72 hrs by MTT assay; settings: HL-60, light or radiation study; method in brief: as §2
[10] = test system: Jurkat; assay: Photocytotoxicity against human Jurkat cells assessed as growth inhibition at 2.5 J/cm'2 irradiation for 30 mins followed by drug treated for 72 hrs by MTT assay; settings: light or radiation study; method in brief: as §2
[11] = test system: HL-60; assay: Cytotoxicity against human HL60 cells assessed as growth inhibition after 72 hrs by MTT assay; settings: HL-60, 72 h
[12] = test system: HL-60; assay: Photocytotoxicity against human HL60 cells assessed as growth inhibition at 2.5 J/cm'2 irradiation for 30 mins followed by drug treated for 72 hrs by MTT assay; settings: HL-60, light or radiation study; method in brief: as §2
[13] = test system: A549; assay: Photocytotoxicity against human A549 cells assessed as growth inhibition at 2.5 J/cm'2 irradiation for 30 mins followed by drug treated for 72 hrs by MTT assay; settings: A549, light or radiation study; method in brief: as §2
[14] = test system: MCF7; assay: Photocytotoxicity against human MCF7 cells assessed as growth inhibition at 3.75 J/cm'2 irradiation for 30 mins followed by drug treated for 72 hrs by MTT assay; settings: MCF7, light or radiation study; method in brief: as §2
[15] = test system: LoVo; assay: Photocytotoxicity against human LoVo cells assessed as growth inhibition at 2.5 J/cm'2 irradiation for 30 mins followed by drug treated for 72 hrs by MTT assay; settings: light or radiation study; method in brief: as §2

Compound	GI50 [1]	GI50 [2]	GI50 [3]	GI50 [4]	GI50 [5]	GI50 [6]	GI50 [7]	GI50 [8]	GI50 [9]	GI50 [10]	GI50 [11]	GI50 [12]	GI50 [13]	GI50 [14]	GI50 [15]
COc1nc2c(ccc3c2cnn3-c2ccc(Cl)cc2)cc1S(=O)(=O)c1ccccc1	> 20 µM	4.6 µM	> 20 µM	5.36 µM	4.23 µM	0.71 µM	7.51 µM	0.75 µM	2.16 µM	0.96 µM	> 20 µM	1.2 µM	3.09 µM	3.23 µM	1.43 µM
COc1ccc(-n2ncc3c2CCc2cc(S(=O)(=O)c4ccccc4)c(=O)n(Cc4ccccc4)c2-3)cc1				> 20 µM	> 20 µM	4.12 µM		> 20 µM	> 20 µM	> 20 µM		> 20 µM	> 20 µM	> 20 µM	> 20 µM
CCOC(=O)c1cc2c(n(C)c1=O)-c1cnn(-c3ccc(Cl)cc3)c1CC2				> 20 µM	> 20 µM	> 20 µM		> 20 µM	> 20 µM	> 20 µM		7.67 µM	> 20 µM	> 20 µM	> 20 µM
Cn1c2c(cc(S(=O)(=O)c3ccccc3)c1=O)CCc1c-2cnn1Cc1ccccc1				> 20 µM	> 20 µM	13 µM		> 20 µM	> 20 µM	5.67 µM		6.79 µM	> 20 µM	> 20 µM	> 20 µM
O=c1[nH]c2c(cc1S(=O)(=O)c1ccccc1)CCc1c-2cnn1-c1cccc(Cl)c1	> 20 µM	6.41 µM	4.55 µM	> 20 µM	> 20 µM	> 20 µM	> 20 µM	9.53 µM	> 20 µM	> 20 µM	> 20 µM	> 20 µM	14.1 µM	> 20 µM	> 20 µM
CCOC(=O)c1cc2c(nc1OC)-c1cnn(-c3ccc(OC)cc3)c1CC2				> 20 µM	9.93 µM	4.3 µM		4.67 µM	7.71 µM	6.43 µM		4.69 µM	6.99 µM	> 20 µM	5.81 µM
COc1nc2c(cc1S(=O)(=O)c1ccccc1)CCc1c-2cnn1Cc1ccccc1	> 20 µM	> 20 µM	8.43 µM	4 µM	2.48 µM	1.41 µM	> 20 µM	5.74 µM	3.83 µM	1.4 µM	6.1 µM	1.3 µM	10.4 µM	3.05 µM	5.32 µM
COc1ccc(-n2ncc3c2CCc2cc(S(=O)(=O)c4ccccc4)c(OCc4ccccc4)nc2-3)cc1				> 20 µM	> 20 µM	2.76 µM		5.74 µM	> 20 µM	> 20 µM		9.09 µM	> 20 µM	> 20 µM	> 20 µM
O=c1[nH]c2c(ccc3c2cnn3-c2ccc(Cl)cc2)cc1S(=O)(=O)c1ccccc1	> 20 µM	1.46 µM	> 20 µM				9.26 µM				> 20 µM				
O=c1[nH]c2c(cc1S(=O)(=O)c1ccccc1)CCc1c-2cnn1-c1ccccc1Cl				13 µM	11.3 µM	10.1 µM		8.97 µM		3.95 µM		2.76 µM	13.3 µM	10.4 µM	> 20 µM
CCOC(=O)c1cc2c([nH]c1=O)-c1cnn(-c3ccc(Cl)cc3)c1CC2	> 20 µM	5 µM	> 20 µM	7.32 µM	> 20 µM	> 20 µM	6.38 µM	> 20 µM	> 20 µM	> 20 µM	> 20 µM	> 20 µM	> 20 µM	9.85 µM	> 20 µM
COc1nc2c(cc1S(=O)(=O)c1ccccc1)CCc1c-2cnn1-c1cccc(Cl)c1	> 20 µM	> 20 µM	13.2 µM	5.15 µM	1.95 µM	2.99 µM	> 20 µM	6.61 µM	3.42 µM	1.34 µM	> 20 µM	0.53 µM	13.3 µM	2.52 µM	9.84 µM
O=c1[nH]c2c(cc1S(=O)(=O)c1ccccc1)CCc1c-2cnn1-c1ccccc1	> 20 µM	10.8 µM	20 µM	> 20 µM	> 20 µM	> 20 µM	11.5 µM	14.1 µM	> 20 µM	> 20 µM	> 20 µM	> 20 µM	> 20 µM	> 20 µM	> 20 µM
Cn1c2c(cc(S(=O)(=O)c3ccccc3)c1=O)CCc1c-2cnn1-c1cccc(Cl)c1	> 20 µM	> 20 µM	11.3 µM	12.7 µM	> 20 µM	7.54 µM	> 20 µM	8.4 µM	> 20 µM	2.81 µM	> 20 µM	2.44 µM	> 20 µM	9.01 µM	13.1 µM
O=c1ccc2ccc3occc3c2o1 [ANGELICIN]				4.42 µM		1.11 µM				1 µM		1.2 µM		1.5 µM	4 µM
Cn1c2c(cc(S(=O)(=O)c3ccccc3)c1=O)CCc1c-2cnn1-c1ccccc1Cl				> 20 µM	> 20 µM	13.1 µM		13 µM	11.5 µM	5.21 µM		4.82 µM	> 20 µM	12.6 µM	> 20 µM
COc1ccc(-n2ncc3c2CCc2cc(S(=O)(=O)c4ccccc4)c(=O)n(C)c2-3)cc1				> 20 µM	> 20 µM	> 20 µM		> 20 µM	> 20 µM	6.68 µM		7.65 µM	> 20 µM	> 20 µM	> 20 µM
COc1ccc(-n2ncc3c2CCc2cc(S(=O)(=O)c4ccccc4)c(=O)[nH]c2-3)cc1	> 20 µM	4.04 µM	> 20 µM				8.54 µM				> 20 µM				
COc1nc2c(cc1S(=O)(=O)c1ccccc1)CCc1c-2cnn1C				> 20 µM	> 20 µM	> 20 µM		> 20 µM	> 20 µM	12.7 µM		9.79 µM	> 20 µM	> 20 µM	> 20 µM
O=c1[nH]c2c(cc1S(=O)(=O)c1ccccc1)CCc1c-2cnn1Cc1ccccc1				> 20 µM	> 20 µM	14.5 µM		> 20 µM	> 20 µM	6.88 µM		5.06 µM	> 20 µM	> 20 µM	> 20 µM
O=c1[nH]c2c(cc1S(=O)(=O)c1ccccc1)CCc1c-2cnn1-c1ccc(Cl)cc1	> 20 µM	6.25 µM	> 20 µM				11.2 µM				> 20 µM				
Cn1c2c(cc(S(=O)(=O)c3ccccc3)c1=O)CCc1c-2cnn1-c1ccccc1				> 20 µM	> 20 µM	> 20 µM		> 20 µM	> 20 µM	6.99 µM		> 20 µM	> 20 µM	> 20 µM	> 20 µM
CCOC(=O)c1cc2c(nc1OC)-c1cnn(-c3ccc(Cl)cc3)c1CC2				> 20 µM	4.47 µM	1.13 µM		2.3 µM	5.38 µM	1.81 µM		1.71 µM	3.68 µM	> 20 µM	2.79 µM
Cn1c2c(cc(S(=O)(=O)c3ccccc3)c1=O)CCc1c-2cnn1-c1ccc(Cl)cc1				> 20 µM	> 20 µM	11.1 µM		> 20 µM	> 20 µM	3.01 µM		2.88 µM	> 20 µM	> 20 µM	> 20 µM
